Measurements published in PMC7396962 (Xenobiotica; the fate of foreign compounds in biological …, 2020).
Values after ≈ are worked out from the molar mass of the structure shown.

Assays:
[1] = test system: pooled HLM; assay: Glucuronidation of CA in pooled HLM; format: in vitro ADME, human; conditions: higher than phase I metabolism
Summary of the method: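 Pooled human liver microsomes (1 mg/mL) with test compound 0.16–80 μM, UDPGA 3.5 mM, alamethicin 22 μg/mL, saccharolactone 4.4 mM and MgCl2 0.88 mM in Tris-HCl pH 7.4, 37 °C for 60 min. Phase I run in parallel with 1 mM NADPH. Metabolites quantified by UHPLC-UV (270 nm) as parent equivalents; kinetics fitted by model, CLint = Vmax/Km; triplicate.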

[2] = molecular target: T1, UGT1A1 (Homo sapiens, UniProt P22309); assay: Glucuronidation of CA by recombinant UGT1A1; format: in vitro ADME; conditions: formation of the glucuronide from CA
T1 sequence (P22309 26-533): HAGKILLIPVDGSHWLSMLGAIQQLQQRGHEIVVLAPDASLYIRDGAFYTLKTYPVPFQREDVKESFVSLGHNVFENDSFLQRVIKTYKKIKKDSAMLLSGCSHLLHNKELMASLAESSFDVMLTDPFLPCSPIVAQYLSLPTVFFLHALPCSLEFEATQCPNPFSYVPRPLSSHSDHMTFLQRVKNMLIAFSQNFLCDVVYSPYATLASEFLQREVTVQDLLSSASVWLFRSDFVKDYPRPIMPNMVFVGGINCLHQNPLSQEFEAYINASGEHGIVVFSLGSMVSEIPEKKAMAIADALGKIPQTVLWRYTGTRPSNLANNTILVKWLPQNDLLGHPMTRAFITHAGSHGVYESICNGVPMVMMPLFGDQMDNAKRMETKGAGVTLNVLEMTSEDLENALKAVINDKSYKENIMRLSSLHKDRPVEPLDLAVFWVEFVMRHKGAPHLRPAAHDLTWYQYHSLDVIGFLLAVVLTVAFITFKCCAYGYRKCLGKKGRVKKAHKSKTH

[3] = test system: expressed human CYP enzymes; assay: Reaction phenotyping with twelve expressed CYP enzymes; format: in vitro ADME
Summary of the method: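 Twelve expressed human CYPs (1–1.2 mg/mL) with test compound 0.16–80 μM, NADPH 1 mM and MgCl2 in 50 mM Tris-HCl pH 7.4, 37 °C, 60 min. Controls lacked NADPH. Acetonitrile quench, then UHPLC-UV/Q-TOF MS. Formation rates given as pmol/min/mg protein. Kinetics fitted after Eadie–Hofstee inspection; CLint = Vmax/Km; triplicate.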

[4] = test system: recombinant human UGT isoforms; assay: Reaction phenotyping with twelve recombinant UGT isoforms; format: in vitro ADME
[5] = molecular target: T2, MRP4 (Homo sapiens, UniProt O15439); assay: Glucuronide excretion in HeLa1A1 cells with knock-down of MRP4; format: cell-based; conditions: knock-down of MRP4 transporter
T2 sequence (O15439 1-1325): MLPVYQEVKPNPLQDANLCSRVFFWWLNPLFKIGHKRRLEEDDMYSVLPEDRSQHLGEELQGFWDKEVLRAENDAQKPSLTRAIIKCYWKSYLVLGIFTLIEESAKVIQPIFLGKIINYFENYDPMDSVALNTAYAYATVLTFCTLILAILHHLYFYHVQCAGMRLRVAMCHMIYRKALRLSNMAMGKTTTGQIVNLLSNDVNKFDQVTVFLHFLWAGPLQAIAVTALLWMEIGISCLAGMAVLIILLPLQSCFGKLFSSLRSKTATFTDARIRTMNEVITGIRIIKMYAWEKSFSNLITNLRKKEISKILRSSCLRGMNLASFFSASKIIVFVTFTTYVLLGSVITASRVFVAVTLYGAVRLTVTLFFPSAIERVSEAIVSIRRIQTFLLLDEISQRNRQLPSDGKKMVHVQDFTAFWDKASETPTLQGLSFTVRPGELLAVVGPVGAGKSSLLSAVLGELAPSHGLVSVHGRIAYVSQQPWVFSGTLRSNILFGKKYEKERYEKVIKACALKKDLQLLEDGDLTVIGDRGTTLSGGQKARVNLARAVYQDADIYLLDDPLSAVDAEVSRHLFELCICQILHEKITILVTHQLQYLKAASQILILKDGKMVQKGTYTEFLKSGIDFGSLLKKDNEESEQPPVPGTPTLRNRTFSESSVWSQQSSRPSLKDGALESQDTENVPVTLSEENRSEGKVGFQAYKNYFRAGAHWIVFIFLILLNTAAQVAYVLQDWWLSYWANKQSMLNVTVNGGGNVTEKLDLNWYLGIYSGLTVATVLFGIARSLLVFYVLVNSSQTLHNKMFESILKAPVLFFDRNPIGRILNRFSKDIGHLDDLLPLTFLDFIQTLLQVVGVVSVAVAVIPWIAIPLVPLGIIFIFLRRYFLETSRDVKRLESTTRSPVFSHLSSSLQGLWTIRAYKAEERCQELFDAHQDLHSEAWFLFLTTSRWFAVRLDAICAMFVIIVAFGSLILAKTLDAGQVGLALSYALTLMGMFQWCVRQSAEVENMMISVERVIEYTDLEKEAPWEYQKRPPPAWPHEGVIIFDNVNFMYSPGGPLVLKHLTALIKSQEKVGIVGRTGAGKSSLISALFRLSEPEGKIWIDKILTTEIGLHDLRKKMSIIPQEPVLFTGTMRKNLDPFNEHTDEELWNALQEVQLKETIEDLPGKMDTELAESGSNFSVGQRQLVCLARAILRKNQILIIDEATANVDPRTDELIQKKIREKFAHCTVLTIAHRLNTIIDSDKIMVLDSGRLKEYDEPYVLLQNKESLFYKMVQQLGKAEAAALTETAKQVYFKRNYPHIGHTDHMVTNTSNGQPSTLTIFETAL
Summary of the method: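 HeLa1A1 cells at ~50% confluence transiently transfected with transporter shRNA plasmid (10 μg/mL); medium replaced at 6 h; scrambled shRNA as control. At confluence cells washed and incubated with test compound in HBSS. Extracellular glucuronide sampled over 2 h and intracellular glucuronide measured at the end. ER = V·dC/dt, CLapp = ER/Ci, fmet calculated; triplicate.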

[6] = molecular target: human carboxylesterase 2; conditions: ref Li et al., 2015, cited from earlier work
[7] = test system: HepG2 hepatocellular carcinoma cell line; conditions: cited from earlier work
[8] = test system: Hep3B hepatocellular carcinoma cell line; conditions: cited from earlier work

CC(C)=CCC/C(C)=C/Cc1cc(-c2coc3cc(O)ccc3c2=O)ccc1O [CA, Corylifol A]
intrinsic clearance value of glucuronidation relative to phase I metabolism [1]: 4 fold
CLint [2]: 284.07 µL/min/mg
metabolism of CA ([3]; CYP1A2, 1B1, 2A6, 2B6, 2E1, 3A4 and 3A5): cannot metabolize CA at all
CLint values (phase I metabolic activities) ([3]; range over CYP1A1, 2C8 and 2C19): 13.01 to 49.36 µL/min/mg
catalytic activity to CA-glucuronidation ([4]; UGT1A1, 1A7, 1A8 and 1A9): strong catalytic activity
catalytic activity to CA-glucuronidation ([4]; UGT1A3, 1A4, 2B4 and 2B7): weak catalytic activity
fmet value of CA [5]: significant decrease
IC50 ([6]; read-out: IC50, human carboxylesterase 2): 620 nM
Ki ([6]; read-out: Ki, human carboxylesterase 2): 870 nM
IC50, cytotoxic activity [7]: 4.6 µg/mL (≈ 11.8 µM)
IC50, cytotoxic activity [8]: 13.5 µg/mL (≈ 34.6 µM)
